Reference: ChEMBL document CHEMBL1275272, “Synthesis, characterization and antimicrobial activity of some disubstituted 1,3,4-oxadiazoles carrying 2-(aryloxymethyl)phenyl moiety” (2010)
≈ marks a conversion by molar mass, not a printed value.

How the values were obtained:
Format in all cases: functional
[1] = system: Klebsiella pneumoniae; test: Antibacterial activity against Klebsiella pneumoniae after 16 to 18 hrs by serial dilution method; settings: for MIC: Klebsiella pneumoniae
[2] = system: Aspergillus flavus; test: Antifungal activity against Aspergillus flavus after 16 to 18 hrs by serial dilution method; settings: for MIC: Aspergillus flavus
Method in brief: (§1)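 The test compound was dissolved in DMF and serially diluted. A standard drop of the prepared microbial culture was added to each dilution, and tubes were incubated at 37 °C for 16–18 h. MIC was taken as the highest dilution that stayed clear with no visible turbidity.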

[3] = system: Escherichia coli; test: Antibacterial activity against Escherichia coli after 16 to 18 hrs by serial dilution method; settings: for MIC: Escherichia coli; method in brief: as §1
[4] = system: Aspergillus fumigatus; test: Antifungal activity against Aspergillus fumigatus after 16 to 18 hrs by serial dilution method; settings: for MIC: Aspergillus fumigatus
[5] = system: Trichophyton mentagrophytes; test: Antifungal activity against Trichophyton mentagrophytes after 16 to 18 hrs by serial dilution method; settings: for MIC: Trichophyton mentagrophytes
[6] = system: Talaromyces marneffei; test: Antifungal activity against Penicillium marneffei after 16 to 18 hrs by serial dilution method; settings: for MIC: Talaromyces marneffei; method in brief: as §1
[7] = system: Pseudomonas aeruginosa; test: Antibacterial activity against Pseudomonas aeruginosa after 16 to 18 hrs by serial dilution method; settings: for MIC: Pseudomonas aeruginosa; method in brief: as §1
[8] = system: Staphylococcus aureus; test: Antibacterial activity against Staphylococcus aureus after 16 to 18 hrs by serial dilution method; settings: for MIC: Staphylococcus aureus; method in brief: as §1

Compound	inhibition zone (IZ) [1] [mm]	MIC [1] [µg/mL]	inhibition zone (IZ) [2] [mm]	MIC [2] [µg/mL]	inhibition zone (IZ) [3] [mm]	MIC [3] [µg/mL]	inhibition zone (IZ) [4] [mm]	MIC [4] [µg/mL]	inhibition zone (IZ) [5] [mm]	MIC [5] [µg/mL]	inhibition zone (IZ) [6] [mm]	MIC [6] [µg/mL]	inhibition zone (IZ) [7] [mm]	MIC [7] [µg/mL]	inhibition zone (IZ) [8] [mm]	MIC [8] [µg/mL]
Cc1cccc(CSc2nnc(-c3ccccc3COc3cccc(C)c3)o2)c1	11	12.5 (≈ 31.1 µM)	11	12.5 (≈ 31.1 µM)	11	12.5 (≈ 31.1 µM)	16	6.25 (≈ 15.5 µM)	11	12.5 (≈ 31.1 µM)	11	12.5 (≈ 31.1 µM)	11	12.5 (≈ 31.1 µM)	11	12.5 (≈ 31.1 µM)
Cc1ccccc1OCc1ccccc1-c1nnc(SCc2ccc(Cl)cc2Cl)o1	16	6.25 (≈ 13.7 µM)	16	6.25 (≈ 13.7 µM)	11	12.5 (≈ 27.3 µM)	16	6.25 (≈ 13.7 µM)	11	12.5 (≈ 27.3 µM)	16	6.25 (≈ 13.7 µM)	16	6.25 (≈ 13.7 µM)	16	6.25 (≈ 13.7 µM)
COc1cc(-c2nnc(-c3ccccc3COc3cccc(C)c3)o2)cc(OC)c1OC	16	6.25 (≈ 14.5 µM)	11	12.5 (≈ 28.9 µM)	16	6.25 (≈ 14.5 µM)	16	6.25 (≈ 14.5 µM)	11	12.5 (≈ 28.9 µM)	16	6.25 (≈ 14.5 µM)	16	6.25 (≈ 14.5 µM)	16	6.25 (≈ 14.5 µM)
Cc1ccc(OCc2ccccc2-c2nnc(-c3cc(C)cc(C)c3)o2)cc1	11	12.5 (≈ 33.7 µM)	11	12.5 (≈ 33.7 µM)	11	12.5 (≈ 33.7 µM)	11	12.5 (≈ 33.7 µM)	11	12.5 (≈ 33.7 µM)	11	12.5 (≈ 33.7 µM)	11	12.5 (≈ 33.7 µM)	11	12.5 (≈ 33.7 µM)
Cc1cccc(OCc2ccccc2-c2nnc(SCc3ccc(Cl)cc3Cl)o2)c1	16	6.25 (≈ 13.7 µM)	11	12.5 (≈ 27.3 µM)	16	6.25 (≈ 13.7 µM)	16	6.25 (≈ 13.7 µM)	11	12.5 (≈ 27.3 µM)	16	6.25 (≈ 13.7 µM)	16	6.25 (≈ 13.7 µM)	16	6.25 (≈ 13.7 µM)
Cc1ccccc1OCc1ccccc1-c1nn(CNc2ccc(Cl)cc2C(=O)C(F)(F)F)c(=S)o1	<10	25 (≈ 46.8 µM)	<10	25 (≈ 46.8 µM)	<10	25 (≈ 46.8 µM)	<10	25 (≈ 46.8 µM)	<10	25 (≈ 46.8 µM)	<10	25 (≈ 46.8 µM)	<10	25 (≈ 46.8 µM)	<10	25 (≈ 46.8 µM)
Cc1ccc(Cl)c(NCn2nc(-c3ccccc3COc3ccc(Cl)cc3)oc2=S)c1	<10	25 (≈ 52.9 µM)	<10	25 (≈ 52.9 µM)	<10	25 (≈ 52.9 µM)	<10	25 (≈ 52.9 µM)	<10	25 (≈ 52.9 µM)	<10	25 (≈ 52.9 µM)	<10	25 (≈ 52.9 µM)	<10	25 (≈ 52.9 µM)
Cc1cccc(OCc2ccccc2-c2nnc(-c3ccccc3)o2)c1	<10	25 (≈ 73 µM)	<10	25 (≈ 73 µM)	<10	25 (≈ 73 µM)	<10	25 (≈ 73 µM)	<10	25 (≈ 73 µM)	<10	25 (≈ 73 µM)	<10	25 (≈ 73 µM)	<10	25 (≈ 73 µM)
Cc1ccc(OCc2ccccc2-c2nnc(-c3ccccc3F)o2)cc1	16	6.25 (≈ 17.3 µM)	16	6.25 (≈ 17.3 µM)	16	6.25 (≈ 17.3 µM)	16	6.25 (≈ 17.3 µM)	16	6.25 (≈ 17.3 µM)	16	6.25 (≈ 17.3 µM)	16	6.25 (≈ 17.3 µM)	16	6.25 (≈ 17.3 µM)
Cc1ccccc1OCc1ccccc1-c1nnc(SCc2ccc(Cl)cc2)o1	11	12.5 (≈ 29.6 µM)	11	12.5 (≈ 29.6 µM)	11	12.5 (≈ 29.6 µM)	11	12.5 (≈ 29.6 µM)	11	12.5 (≈ 29.6 µM)	11	12.5 (≈ 29.6 µM)	11	12.5 (≈ 29.6 µM)	11	12.5 (≈ 29.6 µM)
Cc1cccc(OCc2ccccc2-c2nnc(-c3cccc(Br)c3)o2)c1	<10	25 (≈ 59.3 µM)	<10	25 (≈ 59.3 µM)	<10	25 (≈ 59.3 µM)	<10	25 (≈ 59.3 µM)	<10	25 (≈ 59.3 µM)	<10	25 (≈ 59.3 µM)	<10	25 (≈ 59.3 µM)	<10	25 (≈ 59.3 µM)
Cc1ccc(OCc2ccccc2-c2nnc(SCc3cccc(C)c3)o2)cc1	11	12.5 (≈ 31.1 µM)	11	12.5 (≈ 31.1 µM)	11	12.5 (≈ 31.1 µM)	11	12.5 (≈ 31.1 µM)	11	12.5 (≈ 31.1 µM)	11	12.5 (≈ 31.1 µM)	11	12.5 (≈ 31.1 µM)	11	12.5 (≈ 31.1 µM)
Clc1ccc(OCc2ccccc2-c2nnc(-c3cccc(Br)c3)o2)cc1	<10	25 (≈ 56.6 µM)	<10	25 (≈ 56.6 µM)	<10	25 (≈ 56.6 µM)	<10	25 (≈ 56.6 µM)	<10	25 (≈ 56.6 µM)	<10	25 (≈ 56.6 µM)	<10	25 (≈ 56.6 µM)	<10	25 (≈ 56.6 µM)
Cc1cccc(OCc2ccccc2-c2nn(CNc3cc(C)ccc3Cl)c(=S)o2)c1	<10	25 (≈ 55.3 µM)	<10	25 (≈ 55.3 µM)	<10	25 (≈ 55.3 µM)	<10	25 (≈ 55.3 µM)	<10	25 (≈ 55.3 µM)	<10	25 (≈ 55.3 µM)	<10	25 (≈ 55.3 µM)	<10	25 (≈ 55.3 µM)
CCSc1nnc(-c2ccccc2COc2ccccc2C)o1	<10	25 (≈ 76.6 µM)	<10	25 (≈ 76.6 µM)	<10	25 (≈ 76.6 µM)	<10	25 (≈ 76.6 µM)	<10	25 (≈ 76.6 µM)	<10	25 (≈ 76.6 µM)	<10	25 (≈ 76.6 µM)	<10	25 (≈ 76.6 µM)
Clc1ccc(OCc2ccccc2-c2nnc(-c3ccccc3)o2)cc1	<10	25 (≈ 68.9 µM)	<10	25 (≈ 68.9 µM)	<10	25 (≈ 68.9 µM)	<10	25 (≈ 68.9 µM)	<10	25 (≈ 68.9 µM)	<10	25 (≈ 68.9 µM)	<10	25 (≈ 68.9 µM)	<10	25 (≈ 68.9 µM)
Cc1cccc(OCc2ccccc2-c2nnc(SCc3ccc(Cl)cc3)o2)c1	11	12.5 (≈ 29.6 µM)	11	12.5 (≈ 29.6 µM)	11	12.5 (≈ 29.6 µM)	11	12.5 (≈ 29.6 µM)	11	12.5 (≈ 29.6 µM)	11	12.5 (≈ 29.6 µM)	11	12.5 (≈ 29.6 µM)	11	12.5 (≈ 29.6 µM)
